Assay results from ChEMBL document CHEMBL4480362, “Design and synthesis of DNA-intercalative naphthalimide-benzothiazole/cinnamide derivatives: cytotoxicity evaluation and topoisomerase-IIα inhibition” (Medchemcomm, 2019).
Active and inactive are the calls of the source. The calls are words filed in the database; no cut-off is given here.

Columns and labels:
HT-29 = test: Cytotoxicity against human HT-29 cells assessed as reduction in cell viability after 48 hrs by MTT assay; format: functional, cell-based; details: HT-29, 48 h
Outline: (§1)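 Cell lines from NCCS were grown in DMEM with 10% FBS, penicillin and streptomycin at 37 °C, 5% CO2. Cells were seeded, left 24 h, then exposed to compound for 48 h. MTT (5 mg/ml stock) was added for 4 h. Formazan was dissolved in DMSO and absorbance read at 570 nm.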

MCF7 = test: Cytotoxicity against human MCF7 cells assessed as reduction in cell viability after 48 hrs by MTT assay; format: functional, cell-based; details: MCF7, 48 h; outline: as §1
Calf thymus DNA [1] = test: Binding affinity to calf thymus DNA assessed as hyperchromicity at 15 to 30 uM by CD spectroscopic method; format: nucleic-acid assay; details: Bos taurus
Outline: (§2)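 CD spectra recorded from 225 to 325 nm with about 15 × 10^-6 M CT DNA. Compound:DNA molar ratios were 1:0 and 1:1, in 100 mM TE (pH 7.0) at 25 °C. Each spectrum is the average of three scans.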

A549 = test: Cytotoxicity against human A549 cells assessed as reduction in cell viability after 48 hrs by MTT assay; format: functional, cell-based; details: A549, 48 h; outline: as §1
Calf thymus DNA [2] = test: Binding affinity to calf thymus DNA assessed as hypochromic shift formation at 25 uM by UV-vis spectra method; format: nucleic-acid assay; details: Bos taurus
Outline: (§3)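 CT DNA titrated into a cuvette holding about 25 µM hybrid in 100 mM TE (pH 7.0), at 25 °C with a 1 cm quartz cell. The compound stock was in DMSO, diluted into buffer. DNA was added stepwise until the hybrid absorption band stayed at a fixed wavelength. Solutions were prepared fresh the same day.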

[3] = target: DNA topoisomerase 2-alpha (Homo sapiens) (UniProt P11388); test: Inhibition of topoisomerase 2 (unknown origin) assessed as reduction in decatenation of kinetoplast DNA at 100 uM incubated for 30 mins by ethidium bromide staining based gel electrophoresis method
Sequence of DNA topoisomerase 2-alpha (Homo sapiens) (P11388 whole entry): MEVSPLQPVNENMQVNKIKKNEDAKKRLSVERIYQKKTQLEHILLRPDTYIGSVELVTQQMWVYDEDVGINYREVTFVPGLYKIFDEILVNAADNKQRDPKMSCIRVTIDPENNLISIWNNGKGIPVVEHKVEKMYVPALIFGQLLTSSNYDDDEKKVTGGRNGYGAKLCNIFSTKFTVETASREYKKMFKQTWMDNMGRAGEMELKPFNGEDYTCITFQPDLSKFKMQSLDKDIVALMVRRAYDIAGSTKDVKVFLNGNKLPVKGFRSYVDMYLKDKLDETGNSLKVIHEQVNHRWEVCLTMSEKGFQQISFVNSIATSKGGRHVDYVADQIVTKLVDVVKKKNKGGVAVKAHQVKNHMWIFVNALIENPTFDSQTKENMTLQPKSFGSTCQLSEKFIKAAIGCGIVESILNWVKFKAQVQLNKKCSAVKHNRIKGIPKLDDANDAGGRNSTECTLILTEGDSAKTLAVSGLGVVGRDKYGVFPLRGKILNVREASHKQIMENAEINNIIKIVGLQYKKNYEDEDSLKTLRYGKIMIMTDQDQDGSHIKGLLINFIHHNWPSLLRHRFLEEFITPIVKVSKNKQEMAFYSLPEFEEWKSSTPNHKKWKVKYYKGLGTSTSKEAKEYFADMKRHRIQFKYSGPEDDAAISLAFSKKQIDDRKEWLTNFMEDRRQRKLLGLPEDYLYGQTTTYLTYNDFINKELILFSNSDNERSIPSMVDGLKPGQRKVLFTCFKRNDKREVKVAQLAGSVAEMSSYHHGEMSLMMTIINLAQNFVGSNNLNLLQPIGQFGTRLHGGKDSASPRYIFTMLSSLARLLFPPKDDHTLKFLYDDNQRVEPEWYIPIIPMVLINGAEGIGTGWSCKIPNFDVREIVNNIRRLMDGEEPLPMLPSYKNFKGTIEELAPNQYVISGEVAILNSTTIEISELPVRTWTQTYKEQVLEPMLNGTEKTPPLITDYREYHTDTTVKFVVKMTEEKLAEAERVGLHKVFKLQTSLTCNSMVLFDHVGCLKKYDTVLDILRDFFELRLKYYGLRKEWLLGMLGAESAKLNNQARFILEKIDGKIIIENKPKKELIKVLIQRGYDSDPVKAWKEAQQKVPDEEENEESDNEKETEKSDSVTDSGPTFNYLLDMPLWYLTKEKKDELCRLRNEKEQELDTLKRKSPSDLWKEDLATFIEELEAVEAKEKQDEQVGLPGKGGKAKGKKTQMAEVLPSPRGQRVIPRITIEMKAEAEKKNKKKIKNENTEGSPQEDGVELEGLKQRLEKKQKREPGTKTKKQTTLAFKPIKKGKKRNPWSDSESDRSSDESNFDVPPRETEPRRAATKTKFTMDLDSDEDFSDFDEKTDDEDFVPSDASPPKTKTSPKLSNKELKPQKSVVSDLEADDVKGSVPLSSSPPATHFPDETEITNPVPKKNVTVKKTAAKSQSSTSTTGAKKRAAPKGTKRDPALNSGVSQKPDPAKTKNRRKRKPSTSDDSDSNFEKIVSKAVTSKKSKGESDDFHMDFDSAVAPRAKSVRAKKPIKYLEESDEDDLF

[4] = test system: Panel NCI-60 (60 carcinoma cell lines); test: Growth inhibition of human NCI60 cells after 72 hrs by SRB assay; format: functional
Calf thymus DNA [5] = test: Binding affinity to calf thymus DNA assessed as change in viscosity at 15 uM by ethidium bromide staining-based method; format: nucleic-acid assay; details: Bos taurus
Calf thymus DNA [6] = test: Binding affinity to calf thymus DNA assessed as increase in emission peak intensity at 10 uM by fluorescence spectroscopic method; format: nucleic-acid assay; details: Bos taurus
Outline: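 Compound held constant at 10 µM and titrated with CT DNA added in multiples of 0.5 µM, at 25 °C in a 1 cm quartz cuvette. Excitation at 350 nm; emission recorded from 355 to 500 nm after each addition. Spectra are averages of three scans.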

Calf thymus DNA [7] = test: Binding affinity to calf thymus DNA assessed as positive band formation at 15 to 30 uM by CD spectroscopic method; format: nucleic-acid assay; details: Bos taurus; outline: as §2
Calf thymus DNA [8] = test: Binding affinity to calf thymus DNA assessed as absorption band formation at 25 uM by UV-vis spectra method; format: nucleic-acid assay; details: Bos taurus; outline: as §3
Calf thymus DNA [9] = test: Binding affinity to calf thymus DNA assessed as bathochromic shift at 25 uM by UV-vis spectra method; format: nucleic-acid assay; details: Bos taurus; outline: as §3

SMILES | IC50 (HT-29) [µM] | IC50 (MCF7) [µM] | Activity (Calf thymus DNA [1]) | IC50 (A549) [µM] | Activity (Calf thymus DNA [2]) | inhibition [3] | GI50 [4] [µM] | Activity (Calf thymus DNA [5]) | Activity (Calf thymus DNA [6]) | Activity (Calf thymus DNA [7]) | Activity (Calf thymus DNA [8]) | Activity (Calf thymus DNA [9]) [nm]
COc1cccc(/C=C/C(=O)N2CCN(CCN3C(=O)c4cccc5cccc(c45)C3=O)CC2)c1 | 15.6 | 34.1 | Active | 21.7 | – | – | – | – | – | – | – | –
O=C(/C=C/c1cc(F)ccc1F)N1CCN(CCN2C(=O)c3cccc4cccc(c34)C2=O)CC1 | 4.18 | 11.2 | – | 6.39 | – | – | – | – | – | – | – | –
O=C(/C=C/c1cccc(C(F)(F)F)c1)N1CCN(CCN2C(=O)c3cccc4cccc(c34)C2=O)CC1 | 17 | 26.4 | – | 19.7 | – | – | – | – | – | – | – | –
CCOc1ccc2nc(NC(=O)CN3CCN(CCN4C(=O)c5cccc6cccc(c56)C4=O)CC3)sc2c1 | 11.1 | 17.4 | – | 16.6 | – | – | – | – | – | – | – | –
COc1ccc(/C=C/C(=O)N2CCN(CCN3C(=O)c4cccc5cccc(c45)C3=O)CC2)c(OC)c1 | 23.9 | 28.7 | – | 27.2 | – | – | – | – | – | – | – | –
CN(C)c1ccc(/C=C/C(=O)N2CCN(CCN3C(=O)c4cccc5cccc(c45)C3=O)CC2)cc1 | 4.01 | 13.1 | – | 8.26 | – | – | – | – | – | – | – | –
O=C(/C=C/c1ccc(F)c(F)c1)N1CCN(CCN2C(=O)c3cccc4cccc(c34)C2=O)CC1 | 13.4 | 28.3 | – | 18.4 | – | – | – | – | – | – | – | –
Cc1ccc2nc(NC(=O)CN3CCN(CCN4C(=O)c5cccc6cccc(c56)C4=O)CC3)sc2c1 | 4.07 | 15 | – | 8.07 | – | – | – | – | – | – | – | –
CCOc1ccc(/C=C/C(=O)N2CCN(CCN3C(=O)c4cccc5cccc(c45)C3=O)CC2)cc1 | 12 | 28.9 | – | 19.4 | – | – | – | – | – | – | – | –
Cc1nc2ccc(NC(=O)CN3CCN(CCN4C(=O)c5cccc6cccc(c56)C4=O)CC3)cc2s1 | 3.47 | 5.08 | Active | 3.89 | Active | Active | 1.19 to 14.1 | Active | Active | Active | – | –
O=C(/C=C/c1ccc2c(c1)OCO2)N1CCN(CCN2C(=O)c3cccc4cccc(c34)C2=O)CC1 | 3.8 | 18 | – | 4.79 | Active | Active | – | Active | Active | Active | Active | –
COc1ccc(/C=C/C(=O)N2CCN(CCN3C(=O)c4cccc5cccc(c45)C3=O)CC2)cc1O | 10.3 | 13.7 | – | 14.2 | – | – | – | – | – | – | – | –
CN(C)CCN1C(=O)c2cccc3cc(N)cc(c23)C1=O [AMONAFIDE] | 5.46 | 4.05 | – | 7.76 | – | inactive | – | – | – | – | – | –
O=C(/C=C/c1ccccc1)N1CCN(CCN2C(=O)c3cccc4cccc(c34)C2=O)CC1 | 16 | 22.9 | Active | 21.9 | – | inactive | – | inactive | Active | – | – | –
Cc1cc2nc(NC(=O)CN3CCN(CCN4C(=O)c5cccc6cccc(c56)C4=O)CC3)sc2cc1C | 4.98 | 12.6 | – | 6.2 | – | – | – | – | – | – | – | –
O=C(CN1CCN(CCN2C(=O)c3cccc4cccc(c34)C2=O)CC1)Nc1nc2ccccc2s1 | 10.8 | 26.5 | – | 14.8 | – | – | – | – | – | – | – | –
O=C(/C=C/c1cc(F)cc(F)c1)N1CCN(CCN2C(=O)c3cccc4cccc(c34)C2=O)CC1 | 8.39 | 13.7 | – | 6.41 | – | – | – | – | – | – | – | –
O=C(/C=C/c1ccc(F)cc1F)N1CCN(CCN2C(=O)c3cccc4cccc(c34)C2=O)CC1 | 17.4 | 23.5 | – | 16.2 | – | – | – | – | – | – | – | –
O=C(CN1CCN(CCN2C(=O)c3cccc4cccc(c34)C2=O)CC1)Nc1ccc2ncsc2c1 | 3.72 | 7.91 | Active | 4.07 | – | Active | 1.38 to 43.3 | Active | Active | Active | Active | 2
COc1ccc2nc(NC(=O)CN3CCN(CCN4C(=O)c5cccc6cccc(c56)C4=O)CC3)sc2c1 | 4.22 | 7.94 | – | 4.76 | – | – | – | – | – | – | – | –
O=C(/C=C/c1cc(F)c(F)c(F)c1)N1CCN(CCN2C(=O)c3cccc4cccc(c34)C2=O)CC1 | 13.8 | 19.5 | – | 14.8 | – | – | – | – | – | – | – | –
